Active and inactive are the calls of the source. The rule behind the calls is not given here.

In data set [1] the target is Macrophage colony-stimulating factor 1 receptor (Homo sapiens) (UniProt P07333). The data set can be described thus: Inhibition of partial length human CSF1R expressed in bacterial expression system assessed as activity remaining at 1 uM by kinome scan assay.
Data set [2] has as its system BaF3. Briefly: Antitumor activity against TEL-fused cKIT T670I mutant expressing mouse BA/F3 cells allografted in nu/nu mouse assessed as tumor growth inhibition at 50 mg/kg/day, ip administered daily for 10 days. In kind it is functional. The settings on record: 240 h, read-out: TGI. A digest of the protocol:
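Female nu/nu mice, 5 weeks old at purchase, given 1 million BaF3-TEL-cKIT-T670I cells in PBS/Matrigel 1:1 subcutaneously on the right flank. At tumour volume 200–400 mm3, randomised into groups of 7 and dosed IP daily for 10 days (25, 50, 100 mg/kg/d or vehicle: 0.5% methylcellulose/0.4% Tween80 in water). Tumour volume (W2×L/2) and body weight recorded daily.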

Data set [3] relates to Mast/stem cell growth factor receptor Kit (Homo sapiens), P10721 [T670I]. The data set can be described thus: Inhibition of partial length human cKIT T670I mutant expressed in bacterial expression system assessed as activity remaining at 1 uM by kinome scan assay.
Data set [4] relates to Mast/stem cell growth factor receptor Kit (Homo sapiens), P10721 [V559D,V654A]. Briefly: Inhibition of TEL-fused cKIT V559D/V654A double mutant (unknown origin) expressed in mouse BA/F3 cells assessed as cell growth inhibition after 72 hrs by cell titer-glo assay. In kind it is cell-based. A digest of the protocol:
(§1)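 Cells seeded at 3000 per well and exposed to serial compound dilutions for 72 h. Viability read by CellTiter-Glo luminescence and normalised to DMSO controls; mean of three independent measurements. BaF3 lines kept IL-3-free in RPMI 1640/10% FBS after retroviral transduction and puromycin selection. GIST lines grown in DMEM/10% FBS.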
On the technique in general: ATP-based viability assays read luminescence as a measure of living cells.

The test system of a further data set is GISTT1. The data set can be described thus: Induction of apoptosis in human GISTT1 cells assessed as increase in cleaved PARP levels after 24 hrs by Western blot analysis. It is filed as functional, cell-based. In outline:
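GIST-T1 or GIST-5R cells in DMEM with 10% FBS were exposed to serially diluted compound for 24 h. Apoptosis was assessed by western blot with PARP and GAPDH antibodies.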
On the technique in general: In western blotting, separated proteins are transferred to a membrane and probed.

For data set [5], the system named is BaF3. The data set can be described thus: Antiproliferative against mouse BA/F3 cells harboring TEL-fused cKIT T670I mutant allografted in nu/nu mouse assessed as tumor growth inhibition at 25 to 100 mg/kg, ip administered daily for 10 days by Ki-67 staining based microscopic analysis. It is filed as functional, organism-based. In outline:
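Tumours from BaF3-TEL-cKIT-T670I subcutaneous xenografts in nu/nu mice after 10 days of daily IP dosing (25–100 mg/kg/d). Sections underwent citrate pH 6.0 microwave antigen retrieval and casein block, then anti-Ki-67 mouse mAb 1:50 overnight at 4 °C. Detection with DAB and haematoxylin counterstain.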

Data set [6] in a line: AUC (0 to infinity) in Sprague-Dawley rat at 1 mg/kg, iv measured up to 8 hrs post dosing. It is filed as ADME, organism-based. Also on record: dose 1 mg/kg, route intravenous, time infinity. The settings on record: in vivo. In outline:
(§2)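 Male Sprague-Dawley rats, 8 weeks old, fasted overnight; iv dosing from a 1 mg/mL solution in 5% DMSO/40% PEG400/55% saline. Jugular-vein blood (~0.2 mL, heparinised) taken at 1, 5, 15, 30 min and 1, 2, 4, 6, 8 h; plasma held at -80 °C until analysis; n=3.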

Data set [7] relates to Mast/stem cell growth factor receptor Kit (Homo sapiens), P10721 [N822K]. Briefly: Inhibition of TEL-fused cKIT N822K mutant (unknown origin) expressed in mouse BA/F3 cells assessed as cell growth inhibition after 72 hrs by cell titer-glo assay. In kind it is cell-based. A digest of the protocol: as §1
Chain of Mast/stem cell growth factor receptor Kit (Homo sapiens), P10721 [N822K] (P10721 whole entry N822K, the tested form may be a part): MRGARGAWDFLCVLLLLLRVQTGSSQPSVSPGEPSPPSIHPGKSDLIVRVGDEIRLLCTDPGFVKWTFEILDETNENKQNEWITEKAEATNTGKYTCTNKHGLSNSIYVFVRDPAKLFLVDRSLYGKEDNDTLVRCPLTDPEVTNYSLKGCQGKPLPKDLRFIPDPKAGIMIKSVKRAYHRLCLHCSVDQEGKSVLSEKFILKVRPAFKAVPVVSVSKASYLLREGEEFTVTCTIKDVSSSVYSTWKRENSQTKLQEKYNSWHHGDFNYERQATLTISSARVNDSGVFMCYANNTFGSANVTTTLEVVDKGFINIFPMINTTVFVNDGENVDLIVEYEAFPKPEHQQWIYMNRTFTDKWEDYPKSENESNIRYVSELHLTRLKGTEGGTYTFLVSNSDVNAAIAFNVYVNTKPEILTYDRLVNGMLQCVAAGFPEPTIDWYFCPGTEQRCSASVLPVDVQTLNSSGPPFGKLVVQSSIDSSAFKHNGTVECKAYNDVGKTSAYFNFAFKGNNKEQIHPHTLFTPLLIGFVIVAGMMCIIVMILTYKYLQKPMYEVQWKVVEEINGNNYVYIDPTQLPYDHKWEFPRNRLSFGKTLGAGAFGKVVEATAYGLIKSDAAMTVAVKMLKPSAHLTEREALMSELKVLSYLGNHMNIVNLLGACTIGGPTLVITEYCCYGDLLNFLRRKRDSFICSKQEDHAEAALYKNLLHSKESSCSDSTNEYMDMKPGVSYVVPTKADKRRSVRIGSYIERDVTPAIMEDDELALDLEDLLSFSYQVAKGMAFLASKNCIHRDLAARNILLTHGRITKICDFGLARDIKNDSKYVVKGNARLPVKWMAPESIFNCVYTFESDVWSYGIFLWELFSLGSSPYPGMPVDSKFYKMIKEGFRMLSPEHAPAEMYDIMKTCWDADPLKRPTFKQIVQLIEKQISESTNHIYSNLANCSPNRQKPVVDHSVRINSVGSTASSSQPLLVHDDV
In data set [8] the target is Proto-oncogene tyrosine-protein kinase receptor Ret (Homo sapiens) (UniProt P07949). The data set can be described thus: Inhibition of TEL-fused partial length human RET expressed in mouse BA/F3 cells after 72 hrs by cell titer-glo assay. It is filed as cell-based. In outline: as §1
Chain of Proto-oncogene tyrosine-protein kinase receptor Ret (Homo sapiens) (P07949 whole entry, the tested form may be a part): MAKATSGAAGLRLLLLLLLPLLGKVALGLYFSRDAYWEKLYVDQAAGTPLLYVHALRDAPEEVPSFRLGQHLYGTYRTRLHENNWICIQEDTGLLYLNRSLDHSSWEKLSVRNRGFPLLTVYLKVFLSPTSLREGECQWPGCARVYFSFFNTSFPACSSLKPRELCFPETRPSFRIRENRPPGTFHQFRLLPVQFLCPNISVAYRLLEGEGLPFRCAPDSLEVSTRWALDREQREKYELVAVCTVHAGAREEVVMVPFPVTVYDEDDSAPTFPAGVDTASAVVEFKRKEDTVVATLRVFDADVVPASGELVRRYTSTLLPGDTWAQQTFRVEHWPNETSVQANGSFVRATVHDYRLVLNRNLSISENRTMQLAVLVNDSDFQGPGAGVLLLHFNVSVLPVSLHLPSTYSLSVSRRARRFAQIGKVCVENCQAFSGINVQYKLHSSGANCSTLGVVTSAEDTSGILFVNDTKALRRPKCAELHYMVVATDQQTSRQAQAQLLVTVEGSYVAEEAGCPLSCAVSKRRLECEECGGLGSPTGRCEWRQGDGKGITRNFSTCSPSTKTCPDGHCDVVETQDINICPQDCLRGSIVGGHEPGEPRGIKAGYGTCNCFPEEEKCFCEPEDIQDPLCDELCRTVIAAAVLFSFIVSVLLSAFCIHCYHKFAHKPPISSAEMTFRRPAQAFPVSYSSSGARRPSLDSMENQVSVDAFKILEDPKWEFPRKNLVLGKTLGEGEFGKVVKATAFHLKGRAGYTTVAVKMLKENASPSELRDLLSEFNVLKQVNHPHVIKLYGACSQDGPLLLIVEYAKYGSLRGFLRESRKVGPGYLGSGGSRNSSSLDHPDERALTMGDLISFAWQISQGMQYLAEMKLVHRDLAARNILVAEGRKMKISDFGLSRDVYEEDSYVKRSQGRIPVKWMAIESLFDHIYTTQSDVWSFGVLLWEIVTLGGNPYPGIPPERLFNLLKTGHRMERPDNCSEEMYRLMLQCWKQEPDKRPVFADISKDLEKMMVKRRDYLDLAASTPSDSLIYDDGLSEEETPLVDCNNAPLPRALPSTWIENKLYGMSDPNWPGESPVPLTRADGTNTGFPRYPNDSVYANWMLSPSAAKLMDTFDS
Data set [9] is described as follows: AUC (0 to t) in Sprague-Dawley rat at 1 mg/kg, iv measured up to 8 hrs post dosing. The settings on record: in vivo. Also on record: time < 8 hr, dose 1 mg/kg, route intravenous. In kind it is ADME, organism-based. A digest of the protocol:
as §2

Data set [10] deals with Cyclin-dependent kinase-like 3 (Homo sapiens) (UniProt Q8IVW4). The data set can be described thus: Inhibition of partial length human CDKL3 expressed in bacterial expression system assessed as activity remaining at 1 uM by kinome scan assay.
Data set [11] addresses Proto-oncogene tyrosine-protein kinase receptor Ret (Homo sapiens) (UniProt P07949). The data set can be described thus: Inhibition of partial length human RET expressed in bacterial expression system assessed as activity remaining at 1 uM by kinome scan assay.
Data set [12] can be described thus: Cmax in Sprague-Dawley rat at 1 mg/kg, iv measured up to 8 hrs post dosing. In kind it is ADME, organism-based. Also on record: dose 1 mg/kg, route intravenous. The settings on record: in vivo. In outline:
as §2

Data set [13] addresses Mast/stem cell growth factor receptor Kit (Homo sapiens, UniProt P10721). The data set can be described thus: Inhibition of wild type cKIT in human GIST-T1 cells assessed as downregulation of AKT phosphorylation at S473 after 1 hr by Western blot analysis. It is filed as cell-based. In outline:
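GIST-T1 cells in DMEM with 10% FBS were exposed to serially diluted compound for 1 h, then lysed. Lysates were analysed by western blot with phospho-specific antibodies against AKT (Ser473), ERK1/2 (Thr202/Tyr204) and S6 ribosomal protein (Ser235/236), each alongside its total protein.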

Data set [14] in a line: Apparent volume of distribution in Sprague-Dawley rat at 1 mg/kg, iv measured up to 8 hrs post dosing. Particulars: in vivo, read-out: Vz. It is filed as ADME, organism-based. A digest of the protocol: as §2
Data set [15] concerns the target Macrophage colony-stimulating factor 1 receptor (Homo sapiens) (UniProt P07333). The data set can be described thus: Inhibition of TEL-fused partial length human CSF1R expressed in mouse BA/F3 cells after 72 hrs by cell titer-glo assay. It is filed as cell-based. A digest of the protocol:
as §1

A short description of data set [16]: Toxicity in nu/nu mouse xenografted with TEL-fused cKIT T670I mutant expressed in mouse BA/F3 cells assessed as body weight reduction at 25 to 100 mg/kg/day, ip after 10 days. The settings on record: in vivo, 240 h. It is filed as organism-based. A digest of the protocol:
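Female nu/nu mice, 5 weeks old on purchase, injected subcutaneously in the right flank with 1×10^6 BaF3-TEL-cKIT-T670I cells in PBS/Matrigel 1:1. At 200–400 mm³ tumours, mice were randomized to 7 per group. They then got 25, 50 or 100 mg/kg/day ip or vehicle (0.5% methylcellulose/0.4% Tween80 in water) for 10 days. Body weight was recorded daily relative to initial weight.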

Data set [17] deals with Receptor-type tyrosine-protein kinase FLT3 (Homo sapiens) (UniProt P36888). Briefly: Inhibition of partial length human FLT3 expressed in bacterial expression system assessed as activity remaining at 1 uM by kinome scan assay.
Chain of Receptor-type tyrosine-protein kinase FLT3 (Homo sapiens) (P36888 whole entry, the tested form may be a part): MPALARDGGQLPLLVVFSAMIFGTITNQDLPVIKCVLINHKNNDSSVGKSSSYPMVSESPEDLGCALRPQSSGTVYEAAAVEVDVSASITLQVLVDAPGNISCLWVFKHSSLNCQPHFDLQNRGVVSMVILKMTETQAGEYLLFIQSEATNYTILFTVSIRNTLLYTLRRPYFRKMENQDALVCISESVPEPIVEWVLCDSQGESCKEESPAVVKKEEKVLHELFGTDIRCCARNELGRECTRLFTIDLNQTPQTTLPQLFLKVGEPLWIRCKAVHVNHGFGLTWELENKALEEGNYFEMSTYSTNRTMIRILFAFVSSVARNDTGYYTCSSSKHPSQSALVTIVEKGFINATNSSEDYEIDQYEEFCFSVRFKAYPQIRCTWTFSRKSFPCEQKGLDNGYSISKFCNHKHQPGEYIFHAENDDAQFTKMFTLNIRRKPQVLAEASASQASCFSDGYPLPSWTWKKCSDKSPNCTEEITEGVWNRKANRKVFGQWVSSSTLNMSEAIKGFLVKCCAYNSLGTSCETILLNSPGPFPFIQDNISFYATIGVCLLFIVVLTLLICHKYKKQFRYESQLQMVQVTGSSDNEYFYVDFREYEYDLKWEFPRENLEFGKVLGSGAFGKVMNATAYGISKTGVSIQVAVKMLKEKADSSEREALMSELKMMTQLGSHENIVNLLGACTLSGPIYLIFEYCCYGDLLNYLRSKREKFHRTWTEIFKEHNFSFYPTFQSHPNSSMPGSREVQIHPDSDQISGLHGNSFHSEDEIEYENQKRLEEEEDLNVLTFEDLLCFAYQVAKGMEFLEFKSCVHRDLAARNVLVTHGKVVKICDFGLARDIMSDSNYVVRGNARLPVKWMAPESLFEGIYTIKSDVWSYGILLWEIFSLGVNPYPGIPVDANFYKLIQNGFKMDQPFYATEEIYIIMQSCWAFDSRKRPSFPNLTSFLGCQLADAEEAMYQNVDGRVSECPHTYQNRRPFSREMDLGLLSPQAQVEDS
For data set [18] the target is unchanged. The data set can be described thus: Inhibition of TEL-fused partial length human FLT3 expressed in mouse BA/F3 cells after 72 hrs by cell titer-glo assay. In kind it is cell-based. In outline:
as §1

Data set [19] deals with Mast/stem cell growth factor receptor Kit (Homo sapiens), P10721 [V559D,T670I]. Briefly: Inhibition of TEL-fused cKIT T670I/V559D double mutant (unknown origin) expressed in mouse BA/F3 cells assessed as cell growth inhibition after 72 hrs by cell titer-glo assay. It is filed as cell-based. In outline: as §1
Data set [20] deals with T1, Mast/stem cell growth factor receptor Kit (Homo sapiens, UniProt P10721, T670I). Briefly: Inhibition of cKIT T670I mutant in human GIST-5R cells assessed as downregulation of ERK phosphorylation at T202/204 after 1 hr by Western blot analysis. In kind it is cell-based. In outline:
(§3)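 GIST-T1 or GIST-5R cells in DMEM with 10% FBS were treated with serially diluted compound for 1 h. Cells were then lysed and analysed by western blotting.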

The target in data set [21] is T1, Mast/stem cell growth factor receptor Kit. The data set can be described thus: Inhibition of cKIT T670I mutant autophosphorylation at Y719 in human GIST-5R cells at 0.1 to 3 uM after 1 hr by Western blot analysis. In kind it is cell-based. A digest of the protocol: as §3

T1 sequence (P10721 26-976 T670I limits assumed): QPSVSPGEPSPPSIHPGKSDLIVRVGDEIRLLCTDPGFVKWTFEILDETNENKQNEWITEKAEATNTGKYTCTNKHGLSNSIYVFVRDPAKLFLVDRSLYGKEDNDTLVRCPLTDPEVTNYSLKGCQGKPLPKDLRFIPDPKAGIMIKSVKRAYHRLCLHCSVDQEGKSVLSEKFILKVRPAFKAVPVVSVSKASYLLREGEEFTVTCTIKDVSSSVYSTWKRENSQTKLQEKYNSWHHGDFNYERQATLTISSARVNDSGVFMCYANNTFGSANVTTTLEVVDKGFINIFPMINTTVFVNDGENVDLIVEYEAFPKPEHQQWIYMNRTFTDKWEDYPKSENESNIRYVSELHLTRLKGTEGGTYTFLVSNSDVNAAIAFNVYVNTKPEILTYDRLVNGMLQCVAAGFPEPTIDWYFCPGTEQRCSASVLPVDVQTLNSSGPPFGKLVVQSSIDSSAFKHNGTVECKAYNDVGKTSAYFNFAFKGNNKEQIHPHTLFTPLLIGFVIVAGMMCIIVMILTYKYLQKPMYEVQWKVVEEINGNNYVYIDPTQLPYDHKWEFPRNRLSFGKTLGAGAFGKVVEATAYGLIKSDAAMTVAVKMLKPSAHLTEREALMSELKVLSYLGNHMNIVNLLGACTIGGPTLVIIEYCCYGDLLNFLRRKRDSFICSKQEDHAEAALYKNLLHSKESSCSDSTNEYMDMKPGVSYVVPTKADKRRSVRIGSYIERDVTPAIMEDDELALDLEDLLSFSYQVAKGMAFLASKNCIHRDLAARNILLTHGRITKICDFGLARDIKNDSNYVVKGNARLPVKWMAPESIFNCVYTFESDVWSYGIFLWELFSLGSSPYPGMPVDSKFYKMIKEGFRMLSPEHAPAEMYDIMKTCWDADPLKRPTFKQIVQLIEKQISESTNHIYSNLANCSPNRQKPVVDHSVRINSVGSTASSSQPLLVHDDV
Chain of Macrophage colony-stimulating factor 1 receptor (Homo sapiens) (P07333 whole entry, the tested form may be a part): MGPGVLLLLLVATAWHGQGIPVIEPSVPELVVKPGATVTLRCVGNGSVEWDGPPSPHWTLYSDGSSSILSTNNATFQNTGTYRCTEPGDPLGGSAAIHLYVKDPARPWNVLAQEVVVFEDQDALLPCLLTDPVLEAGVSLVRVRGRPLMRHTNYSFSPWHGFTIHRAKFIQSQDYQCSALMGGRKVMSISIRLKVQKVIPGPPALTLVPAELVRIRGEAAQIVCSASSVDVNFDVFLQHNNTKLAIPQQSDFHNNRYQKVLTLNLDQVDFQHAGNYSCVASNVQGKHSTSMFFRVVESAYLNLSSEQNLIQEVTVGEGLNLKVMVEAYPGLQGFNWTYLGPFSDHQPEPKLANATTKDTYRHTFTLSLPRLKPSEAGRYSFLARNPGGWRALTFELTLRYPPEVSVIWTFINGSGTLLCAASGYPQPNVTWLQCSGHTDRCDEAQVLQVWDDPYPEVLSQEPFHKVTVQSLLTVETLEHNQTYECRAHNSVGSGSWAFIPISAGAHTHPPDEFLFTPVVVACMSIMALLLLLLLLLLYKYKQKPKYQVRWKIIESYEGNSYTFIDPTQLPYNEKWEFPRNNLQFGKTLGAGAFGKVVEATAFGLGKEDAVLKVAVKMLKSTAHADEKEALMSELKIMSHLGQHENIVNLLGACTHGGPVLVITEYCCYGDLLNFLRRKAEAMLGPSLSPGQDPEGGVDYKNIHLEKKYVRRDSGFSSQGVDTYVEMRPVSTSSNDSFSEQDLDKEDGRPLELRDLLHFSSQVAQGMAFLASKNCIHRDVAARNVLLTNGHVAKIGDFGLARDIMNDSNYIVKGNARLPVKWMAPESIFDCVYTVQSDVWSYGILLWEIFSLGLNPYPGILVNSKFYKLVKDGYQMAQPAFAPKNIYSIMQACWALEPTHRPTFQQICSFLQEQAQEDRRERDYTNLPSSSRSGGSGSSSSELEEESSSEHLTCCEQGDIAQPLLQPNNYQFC

In the case of `CCC(=O)NCC1CCN(c2ccc(NC(=O)Nc3cccc(Oc4ccnc5cc(OC)c(OC)cc45)c3)cc2C(F)(F)F)CC1`, the Activity in data set [1] was 0.05%; in data set [3] it was < 1%; in the data set on GISTT1 it was “Dose-dependent effect”; in data set [10], 0.3%; in data set [11], 0%; in data set [16], “Non-Toxic”. For the same compound, in data set [17], the Activity turned out to be 0.85%. The inhibition in vivo at 50 mg/kg/day in the data set with BaF3 [2] is 37.1%. Moreover, the GI50 (in general, the concentration at which growth is held to half of that of the control) in data set [4] was determined as 360 nM; in data set [7], 40 nM; in data set [8], 120 nM; in [15], 110 nM; in [18], 99 nM; in [19] it was 73 nM. The TGI entry in the data set on BaF3 [5] is “Active”. Besides, the AUC – broadly, the area under the concentration-time curve, a measure of exposure – in data set [6] was found to be 385 ng·h/mL. Also, in data set [9], the AUCt stood at 377 ng·h/mL. In data set [12], the Cmax (commonly the peak of the concentration-time curve) was 2560 ng/mL. The EC50 in data set [13], in [20] and in data set [21] was < 100 nM each time. The Vd in data set [14] was determined as 7.91 L/kg.

The values are drawn from ChEMBL document CHEMBL4428071 (J Med Chem, 2016).
